ChEMBL document CHEMBL3593159, “Identification of 5-nitrofuran-2-amide derivatives that induce apoptosis in triple negative breast cancer cells by activating C/EBP-homologous protein expression” (Bioorg Med Chem, 2015)

Assays:
[1] = system: HCC1806; experiment: Cytotoxicity against human HCC1806 cells assessed as reduction in cell viability incubated for 3 days by cell-titer-Glo reagent based assay; format: functional; settings: for IC50: HCC1806, 72 h
Method in brief: (§1)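 Viability by CellTiter-Glo (ATP read-out). Cells plated at 3 × 10³/well in 384-well format overnight, then exposed to compound over a range (0.125–20 µM for initial series) for 3 d in RPMI 1640 with 10% FBS at 37°C, 5% CO₂. IC₅₀ fitted from dose–response curve.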

[2] = system: HCC1143; experiment: Cytotoxicity against human HCC1143 cells assessed as reduction in cell viability incubated for 3 days by cell-titer-Glo reagent based assay; format: functional; settings: for IC50: HCC1143, 72 h; method in brief: as §1
[3] = system: HCC38; experiment: Cytotoxicity against human HCC38 cells assessed as reduction in cell viability incubated for 3 days by cell-titer-Glo reagent based assay; format: functional; settings: for IC50: HCC38, 72 h; method in brief: as §1
[4] = system: HEK-293T; experiment: Increase in CHOP expression in HEK293T cells stably transfected with luciferase gene at 10 uM incubated for 24 hrs by luciferase reporter gene assay; format: functional, Homo sapiens
Method in brief: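 HEK293T cells stably carrying CHOP-, ERSE- or UPRE-luciferase reporters plated 7 × 10³/well in 384-well plates, after 16 h given compound (10 µM), tunicamycin 1 µg/mL or DMSO for 24 h; luciferase by Bright-Glo. Means of 4 replicate wells, representative of 3 experiments.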

[5] = system: HEK293; experiment: Increase in CHOP mRNA expression in HEK293 cells at 10 uM incubated for 24 hrs by qRT-PCR method; format: functional, Homo sapiens
Method in brief: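 HEK293 cells given 10 µM compound or DMSO for 24 h; CHOP mRNA by qRT-PCR. Means of 3 replicate wells, 3 independent experiments, Student's t-test vs control.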

Cc1cccc(NC(=O)c2ccc([N+](=O)[O-])o2)c1C
IC50 [1]: 9.7 µM

O=C(Nc1ccc(N2CCOCC2)cc1)c1ccc([N+](=O)[O-])o1
IC50 [1]: 1.5 µM
IC50 [2]: 2.3 µM
IC50 [3]: 3.1 µM

O=C(Nc1ccc(I)cc1)c1ccc([N+](=O)[O-])o1
fold change (FC) [4]: 24
fold change (FC) [5]: 30
Activity [1]: Dose-dependent effect
IC50 [1]: 6.2 µM
Activity [2]: Dose-dependent effect
IC50 [2]: 9.5 µM
Activity [3]: Dose-dependent effect
IC50 [3]: 8.7 µM

O=C(Nc1cccc(OC(F)(F)F)c1)c1ccc([N+](=O)[O-])o1
IC50 [1]: 19.6 µM

CCc1cc(I)ccc1NC(=O)c1ccc([N+](=O)[O-])o1
IC50 [1]: 5.5 µM

O=C(Nc1cc(C(F)(F)F)ccc1Cl)c1ccc([N+](=O)[O-])o1
IC50 [1]: 5.1 µM

O=C(Nc1ccc(N2CCOCC2)c(Cl)c1)c1ccc([N+](=O)[O-])o1
IC50 [1]: 2.6 µM
IC50 [2]: 2.5 µM
IC50 [3]: 2 µM

O=C(Nc1ccc(N2CCOCC2)c(Br)c1)c1ccco1
IC50 [1]: > 40 µM

O=C(Nc1ccc(N2CCCCC2)c(Cl)c1)c1ccc([N+](=O)[O-])o1
IC50 [1]: 3.5 µM
IC50 [2]: 4.5 µM
IC50 [3]: 3.8 µM

O=C(Nc1cc(Cl)ccc1Cl)c1ccc([N+](=O)[O-])o1
IC50 [1]: 8.6 µM

O=C(Nc1ccc(N2CCN(Cc3ccccc3F)CC2)cc1)c1ccc([N+](=O)[O-])o1
IC50 [1]: 3 µM
IC50 [2]: 3.8 µM
IC50 [3]: 1.9 µM
